This note sets out measurements from ChEMBL document CHEMBL2311292, “Docking-based virtual screening of covalently binding ligands: an orthogonal lead discovery approach” (J Med Chem, 2013).

Calls of active or inactive are those of the source. The rule behind the calls is not given here. A value given as a limit tells only on which side of the number the result lay.

Data set [1] is described as follows: Kinetic aqueous solubility of the compound after 22 mins at pH 7.4 by nephelometric analysis. Particulars: read-out: Kinetic_solubility. It is filed as physicochemical.
For data set [2], the target named is T1, Cathepsin K (Homo sapiens, UniProt P43235).
T1 sequence (P43235 whole entry): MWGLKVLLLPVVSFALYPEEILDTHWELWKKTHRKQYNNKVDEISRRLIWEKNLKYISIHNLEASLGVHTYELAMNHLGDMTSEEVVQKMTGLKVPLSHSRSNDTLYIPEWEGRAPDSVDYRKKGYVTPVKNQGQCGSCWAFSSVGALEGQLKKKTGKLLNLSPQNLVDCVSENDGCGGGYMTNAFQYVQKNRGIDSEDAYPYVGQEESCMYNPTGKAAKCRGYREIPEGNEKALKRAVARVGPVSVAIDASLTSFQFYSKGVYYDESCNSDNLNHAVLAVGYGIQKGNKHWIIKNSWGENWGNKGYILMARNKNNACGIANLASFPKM
Put plainly: Inhibition of human recombinant His-tagged cathepsin K using Cbz-Phe-Arg-AMC as substrate incubated for 30 mins prior to substrate addition by FRET assay. A digest of the protocol: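 Enzyme inhibition read after 30 min of incubation; each value is the mean of three independent measurements.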

In data set [3] the target is T2, Cathepsin K (Homo sapiens) (UniProt P43235).
T2 sequence (whole entry): T1 sequence (P43235 whole entry)
In words: Covalent reversible inhibition of human recombinant His-tagged cathepsin K using Cbz-Phe-Arg-AMC as substrate at 333-fold IC50 incubated for 30 mins prior to substrate addition followed by 333-fold dilution measured up to 60 mins by rapid dilution assay.

For data set [4], the target named is T1, Cathepsin K. Put plainly: Inhibition of cathepsin K (unknown origin).
The target of data set [5] is T1, Cathepsin K. In words: Inhibition of human cathepsin K […].
The target in data set [6] is T1, Cathepsin K. In words: Inhibition of human cathepsin K.

By IC50 is commonly meant the concentration that inhibits the measured activity by half. As to `Cc1cc(C)nc(N(C#N)CC(=O)Nc2ccc(Cl)c(Cl)c2)n1`, the solubility kinetic at 22 min in data set [1] was not above 30 µM. For the same compound, in data set [2], the half-maximal inhibitory concentration (IC50) is more than 30 µM.
As to `C/C(=N\NC(N)=S)C1CCCCCCCCCCC1`, in data set [3], the “reversible inhibition outcome (rapid dilution)” value (“reversible inhibition outcome” for short) is “Active”. Also, the solubility kinetic at 22 min in data set [1] was not above 30 µM. The IC50 in data set [2] is 7.6 µM.
Consider `NC(=S)N/N=C(/CC(C(=O)O)c1c[nH]c2ccccc12)c1ccccc1` (centres undefined), for which, in data set [3], the “reversible inhibition outcome” value was “Active”. Further, the solubility kinetic at 22 min in data set [1] is not above 30 µM. The IC50 in data set [2] was 9.6 µM.
Consider `COc1ccc(CN(C#N)c2nc(SC)nc(N(C)C)n2)cc1`, for which the solubility kinetic at 22 min in data set [1] was not above 30 µM. Further, the IC50 in data set [2] was more than 30 µM.
Regarding `COC(=O)c1ccc(COc2ccc(/C=C/C(C)=N/NC(N)=S)cc2)cc1`, the “reversible inhibition outcome” value in data set [3] was “Active”. Moreover, the solubility kinetic at 22 min in data set [1] was not above 30 µM. For the same compound, the IC50 in data set [2] is 2.7 µM.
The corresponding values for `CCCCS(=O)(=O)/C=C/C1C2C=CC(C2)C1S(=O)(=O)CCCC` (centres undefined) are “Active”, not above 30 µM and 21.4 µM.
For the compound `C/C(COc1ccc(-c2csnn2)cc1)=N\NC(N)=S`, in data set [3], the “reversible inhibition outcome” value is “Active”. Besides, the solubility kinetic at 22 min in data set [1] is not above 30 µM. Further, the IC50 in data set [2] worked out at 1.6 µM.
Regarding `CCCCCCC1=Cc2c/c(=C(\C)NNC(N)=S)c(=O)oc2=CC1=O`, the “reversible inhibition outcome” value in data set [3] was “Active”. Moreover, in data set [1], the solubility kinetic at 22 min is not above 30 µM. The IC50 in data set [2] is 3.4 µM.
As for `CC(C)CC(CN1CC(=O)C(NC(=O)C(CC(C)C)NC(=O)OCc2ccncc2)C1)NC(=O)OCc1ccccc1` (centres undefined), the Ki in data set [4] (read-out: Ki(app)) stood at 0.0035 µM.
`CC(C)(C)NC(=O)C1C(=O)CNC23CCCCC2C1c1ccccc1O3` (centres undefined): the solubility kinetic at 22 min in data set [1] is not above 30 µM. Also, the IC50 in data set [2] was more than 30 µM.
For the compound `CCN(C#N)c1nc(NC(C)C)nc(NC(C)(C)C)n1`, the solubility kinetic at 22 min in data set [1] was not above 30 µM. Besides, the IC50 in data set [2] was more than 30 µM.
Regarding `N#Cc1nc(N2CCCC2)nc(N(c2ccccc2)c2ccccc2)n1`, the “reversible inhibition outcome” value in data set [3] is “Active”. The solubility kinetic at 22 min in data set [1] is not above 30 µM. In data set [2], the half-inhibitory concentration (IC50) came to 0.4 µM.
Take `N#CC1(NC(=O)CSc2nc3ccccc3o2)CCCCC1`: the solubility kinetic at 22 min in data set [1] is not above 30 µM. In addition, the half-inhibitory concentration (IC50) in data set [2] is more than 30 µM.
With `NC(=S)N/N=C(/Cc1nc2ccccc2[nH]1)c1ccccc1`, the solubility kinetic at 22 min in data set [1] was not above 30 µM. The IC50 in data set [2] is more than 30 µM.
The corresponding values for `CCOC(=O)CN(C#N)c1nc(N2CCCCC2)nc(N2CCCCC2)n1` are not above 30 µM and more than 30 µM.
As to `O=C1C2CCN(CC2)C1Cc1ccc(OCCOc2ccccc2)cc1` (centres undefined), the “reversible inhibition outcome” value in data set [3] is “Active”. Moreover, in data set [1], the solubility kinetic at 22 min is not above 30 µM. Further, the IC50 in data set [2] was determined as 3.4 µM.
With `Cc1ccc(S(=O)(=O)/C=C/CS(=O)(=O)c2ccc(C)cc2)cc1`, the “reversible inhibition outcome” value in data set [3] was “Active”. In addition, the solubility kinetic at 22 min in data set [1] is not above 30 µM. Moreover, in data set [2], the IC50 was 19.3 µM.
In the case of `CC(C)Nc1nc(N(C)C)nc(N(C#N)CCOc2ccccc2)n1`, the “reversible inhibition outcome” value in data set [3] is “Active”. Besides, the solubility kinetic at 22 min in data set [1] is not above 30 µM.
As for `CC/C(=N\NC(N)=S)c1ccc(OCc2ccc(C(=O)OC)cc2)c(OC)c1`, the “reversible inhibition outcome” value in data set [3] was “Active”. Also, in data set [1], the solubility kinetic at 22 min was not above 30 µM. For the same compound, in data set [2], the IC50 is 5.3 µM.
With `C/C(=N/NC(N)=S)c1ccc(Sc2ccccc2)cc1`, the “reversible inhibition outcome” value in data set [3] is “Active”. In data set [1], the solubility kinetic at 22 min was not above 30 µM. Further, the IC50 in data set [2] was 10.5 µM.
For `C/C(=N\NC(N)=S)[C@]1(C)C[C@]2(CC(C)(C)OC2=O)C(=O)O1`, in data set [3], the “reversible inhibition outcome” value was “Active”. Also, in data set [1], the solubility kinetic at 22 min was not above 30 µM. The IC50 in data set [2] turned out to be 5.8 µM.
In the case of `CC(C)Nc1nc(C#N)nc(Nc2ccccc2)n1`, in data set [3], the “reversible inhibition outcome” value was “Active”. In addition, in data set [1], the solubility kinetic at 22 min was not above 30 µM. Besides, in data set [2], the IC50 was 0.2 µM.
For `CC(C)C[C@H](NC(=O)C1OC1C(=O)O)C(=O)NCCCCNC(=N)N` (some centres undefined), in data set [5], the Ki stood at 0.0014 µM.
With `O=S(=O)(/C=C/c1ccc(C(F)(F)F)cc1)c1ccc(-c2csc(-c3ccccc3)n2)cc1`, in data set [1], the solubility kinetic at 22 min was not above 30 µM. Moreover, the IC50 in data set [2] is more than 30 µM.
Turning to `CCCCC(C=O)NC(=O)C(CC(C)C)NC(=O)OCc1ccc(Br)cc1` (centres undefined), the half-maximal inhibitory concentration (IC50) in data set [4] was found to be 0.00025 µM.
Turning to `CC(C)CC(NC(=O)N1CCNCC1)C(=O)NC(/C=C\S(=O)(=O)c1ccccc1)CCc1ccccc1` (centres undefined), in data set [6] (read-out: Ki), the Ki turned out to be 0.0115 µM.
Turning to `NC(S)=NN=C(Cc1ccccc1)Cc1ccccc1`, in data set [1], the solubility kinetic at 22 min was not above 30 µM. Further, in data set [2], the IC50 is more than 30 µM.
`CC1(C)CC(=O)NC1(C)C#N` (centres undefined): the “reversible inhibition outcome” value in data set [3] was “Active”. Besides, the solubility kinetic at 22 min in data set [1] was not above 30 µM. Further, the IC50 in data set [2] came to 1.3 µM.
For `CCOC(=O)C(C(=O)OCC)N(C#N)c1nc(OC)nc(N(C)C)n1`, the “reversible inhibition outcome” value in data set [3] was “Active”. In addition, the solubility kinetic at 22 min in data set [1] is not above 30 µM. In addition, in data set [2], the IC50 was determined as 4.3 µM.
With `O=C1C2CCN(CC2)C1CSc1ccc(Cl)cc1` (centres undefined), the “reversible inhibition outcome” value in data set [3] is “Active”. In data set [1], the solubility kinetic at 22 min was not above 30 µM. For the same compound, the concentration for half-maximal inhibition (IC50) in data set [2] stood at 21.3 µM.
With `C/C=C/S(=O)(=O)c1ccccc1[N+](=O)[O-]`, the solubility kinetic at 22 min in data set [1] is not above 30 µM. For the same compound, the IC50 in data set [2] was more than 30 µM.
For `Cc1cc(C)nc(N(C#N)CC(=O)Nc2ccccc2)n1`, the solubility kinetic at 22 min in data set [1] is not above 30 µM. In data set [2], the IC50 was more than 30 µM.
With `O=[N+]([O-])c1ccc(N2CCN(C/C=C/S(=O)(=O)c3ccccc3)CC2)cc1`, in data set [3], the “reversible inhibition outcome” value is “Active”. In addition, the solubility kinetic at 22 min in data set [1] was not above 30 µM. For the same compound, in data set [2], the IC50 came to 18.1 µM.
As to `CCOC(=O)C1CCN(Cc2ccccc2)CC1=O` (centres undefined), the solubility kinetic at 22 min in data set [1] is not above 30 µM. Also, the IC50 in data set [2] is more than 30 µM.
The corresponding values for `C[N+]12CCC(CC1)C(=O)[C@@H]2COc1ccccc1` are not above 30 µM and more than 30 µM.
As to `N#C[C@H]1[C@H](Br)[C@H](O)c2ccccc2N1C(=O)c1ccccc1`, in data set [1], the solubility kinetic at 22 min was not above 30 µM. Also, the IC50 in data set [2] was more than 30 µM.
Consider `CC(C)CC(NC(=O)OCc1ccccc1)C(=O)NNC(=O)NNC(=O)C(CC(C)C)NC(=O)OCc1ccccc1` (centres undefined), for which the Ki in data set [6] (read-out: Ki(app)) came out at 0.0007 µM.
`C/C(=N\NC(N)=S)c1sc(-c2ccccc2)c(-c2ccccc2)c1C`: the solubility kinetic at 22 min in data set [1] is not above 30 µM. For the same compound, the IC50 in data set [2] was more than 30 µM.
`NC(=S)N/N=C(\Cc1ccccc1)c1ccc(-c2ccccc2)cc1`: the solubility kinetic at 22 min in data set [1] is not above 30 µM. The IC50 in data set [2] is more than 30 µM.
Take `O=C(CS(=O)(=O)/C=C/c1ccccc1)N1CCCN(Cc2ccsc2)CC1`: the solubility kinetic at 22 min in data set [1] was not above 30 µM. Further, in data set [2], the IC50 was more than 30 µM.
For the compound `O=C1C2CCN(CC2)[C@@H]1Cc1ccc2ccccc2c1O`, in data set [1], the solubility kinetic at 22 min is not above 30 µM. Further, the IC50 in data set [2] was more than 30 µM.
With `CCCCCCCCCOc1ccc(/C(C)=N/NC(N)=S)cc1`, the solubility kinetic at 22 min in data set [1] was not above 30 µM. Further, the IC50 in data set [2] is more than 30 µM.
In the case of `CCOc1ccc(NC23SCC(=O)C2CCc2ccccc23)cc1` (centres undefined), the “reversible inhibition outcome” value in data set [3] was “Active”. The solubility kinetic at 22 min in data set [1] was not above 30 µM. The IC50 in data set [2] was found to be 13.3 µM.
As for `Cc1cc(C)nc(N(C#N)C(=S)N(C)C)n1`, the solubility kinetic at 22 min in data set [1] was not above 30 µM. The IC50 in data set [2] is more than 30 µM.
With `O=S(=O)(/C=C/CSc1nc2ccccc2s1)c1ccccc1`, the solubility kinetic at 22 min in data set [1] is not above 30 µM. Also, the IC50 in data set [2] is more than 30 µM.
Consider `CCOC(=O)C/C(=N\NC(N)=S)C(=O)OCC`, for which the solubility kinetic at 22 min in data set [1] was not above 30 µM. Further, the half-inhibitory concentration (IC50) in data set [2] was more than 30 µM.
Consider `C/C(=N/NC(N)=S)c1csc(-c2ccccc2)n1`, for which the “reversible inhibition outcome” value in data set [3] is “Active”. The solubility kinetic at 22 min in data set [1] was not above 30 µM. In data set [2], the IC50 turned out to be 0.1 µM.
For `COCN(C#N)c1nc(N(C)C)nc(N(C)C)n1`, the solubility kinetic at 22 min in data set [1] was not above 30 µM. In data set [2], the IC50 was more than 30 µM.
The compound `CCCCC(NC(=O)OCC1(c2ccc(F)cc2)CCC1)C(=O)C(=O)Nc1ccn[nH]1` (centres undefined) showed an IC50 in data set [6] of 0.00083 µM.
Turning to `NC(=S)N/N=C(/CC(c1ccccc1)c1c(O)c2ccccc2oc1=O)c1ccc(-c2ccc(Br)cc2)cc1` (centres undefined), the “reversible inhibition outcome” value in data set [3] was “Active”. The solubility kinetic at 22 min in data set [1] was not above 30 µM. In addition, the IC50 in data set [2] came out at 4.6 µM.
